Measured values: ChEMBL document CHEMBL4376856, “Discovery of N-(4-Aminobutyl)-N'-(2-methoxyethyl)guanidine as the First Selective, Nonamino Acid, Catalytic Site Inhibitor of Human Dimethylarginine Dimethylaminohydrolase-1 (hDDAH-1)” (J Med Chem, 2020)

Columns and labels:
[1] = target: T1, N(G),N(G)-dimethylarginine dimethylaminohydrolase 1 (Homo sapiens, UniProt O94760); experiment: Inhibition of 6xHis-tagged recombinant human DDAH1 expressed in Escherichia coli BL21 cells using NMMA as substrate measured after 30 mins by colder reagent based microplate reader assay
T1 sequence (O94760 whole entry): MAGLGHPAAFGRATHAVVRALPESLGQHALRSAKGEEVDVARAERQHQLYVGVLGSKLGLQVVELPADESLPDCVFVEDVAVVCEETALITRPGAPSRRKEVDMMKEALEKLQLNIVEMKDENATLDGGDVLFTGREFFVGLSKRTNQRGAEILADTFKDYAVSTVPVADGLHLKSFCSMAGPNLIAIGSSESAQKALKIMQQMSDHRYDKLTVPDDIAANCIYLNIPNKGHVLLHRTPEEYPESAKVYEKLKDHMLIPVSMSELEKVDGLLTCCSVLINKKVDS
Procedure, shortened: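 Ki against hDDAH-1, given as the mean ± SD of at least two independent experiments.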

[2] = target: T2, Arginase-1 (Bos taurus) (UniProt Q2KJ64); experiment: Inhibition of bovine liver arginase at 1 mM using L-arginine as substrate measured after 30 mins by colder reagent based microplate reader assay relative to control
T2 sequence (whole entry): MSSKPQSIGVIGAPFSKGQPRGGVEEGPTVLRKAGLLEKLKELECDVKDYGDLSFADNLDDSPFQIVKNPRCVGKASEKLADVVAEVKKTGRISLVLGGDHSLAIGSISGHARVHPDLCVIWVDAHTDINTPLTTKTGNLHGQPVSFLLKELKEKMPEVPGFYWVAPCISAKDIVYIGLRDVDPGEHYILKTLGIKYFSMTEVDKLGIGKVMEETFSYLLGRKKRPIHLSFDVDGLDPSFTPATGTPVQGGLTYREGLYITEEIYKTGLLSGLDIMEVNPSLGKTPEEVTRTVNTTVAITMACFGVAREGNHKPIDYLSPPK
Procedure, shortened: (§1)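 Each enzyme (arginase, nNOS, eNOS, iNOS) tested with inhibitor at 1 mM; percent inhibition given as the mean ± SD of at least three independent experiments.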

[3] = target: Nitric oxide synthase 1 (Homo sapiens) (UniProt P29475); experiment: Inhibition of neuronal NOS (unknown origin) assessed as formation of methemoglobin from oxyhemoglobin at 1 mM using L-arginine as substrate in presence of oxyhemoglobin and NADPH by UV-vis spectrophotometry relative to control; procedure, shortened: as §1
Nitric oxide synthase 1 (Homo sapiens), sequence (P29475 whole entry): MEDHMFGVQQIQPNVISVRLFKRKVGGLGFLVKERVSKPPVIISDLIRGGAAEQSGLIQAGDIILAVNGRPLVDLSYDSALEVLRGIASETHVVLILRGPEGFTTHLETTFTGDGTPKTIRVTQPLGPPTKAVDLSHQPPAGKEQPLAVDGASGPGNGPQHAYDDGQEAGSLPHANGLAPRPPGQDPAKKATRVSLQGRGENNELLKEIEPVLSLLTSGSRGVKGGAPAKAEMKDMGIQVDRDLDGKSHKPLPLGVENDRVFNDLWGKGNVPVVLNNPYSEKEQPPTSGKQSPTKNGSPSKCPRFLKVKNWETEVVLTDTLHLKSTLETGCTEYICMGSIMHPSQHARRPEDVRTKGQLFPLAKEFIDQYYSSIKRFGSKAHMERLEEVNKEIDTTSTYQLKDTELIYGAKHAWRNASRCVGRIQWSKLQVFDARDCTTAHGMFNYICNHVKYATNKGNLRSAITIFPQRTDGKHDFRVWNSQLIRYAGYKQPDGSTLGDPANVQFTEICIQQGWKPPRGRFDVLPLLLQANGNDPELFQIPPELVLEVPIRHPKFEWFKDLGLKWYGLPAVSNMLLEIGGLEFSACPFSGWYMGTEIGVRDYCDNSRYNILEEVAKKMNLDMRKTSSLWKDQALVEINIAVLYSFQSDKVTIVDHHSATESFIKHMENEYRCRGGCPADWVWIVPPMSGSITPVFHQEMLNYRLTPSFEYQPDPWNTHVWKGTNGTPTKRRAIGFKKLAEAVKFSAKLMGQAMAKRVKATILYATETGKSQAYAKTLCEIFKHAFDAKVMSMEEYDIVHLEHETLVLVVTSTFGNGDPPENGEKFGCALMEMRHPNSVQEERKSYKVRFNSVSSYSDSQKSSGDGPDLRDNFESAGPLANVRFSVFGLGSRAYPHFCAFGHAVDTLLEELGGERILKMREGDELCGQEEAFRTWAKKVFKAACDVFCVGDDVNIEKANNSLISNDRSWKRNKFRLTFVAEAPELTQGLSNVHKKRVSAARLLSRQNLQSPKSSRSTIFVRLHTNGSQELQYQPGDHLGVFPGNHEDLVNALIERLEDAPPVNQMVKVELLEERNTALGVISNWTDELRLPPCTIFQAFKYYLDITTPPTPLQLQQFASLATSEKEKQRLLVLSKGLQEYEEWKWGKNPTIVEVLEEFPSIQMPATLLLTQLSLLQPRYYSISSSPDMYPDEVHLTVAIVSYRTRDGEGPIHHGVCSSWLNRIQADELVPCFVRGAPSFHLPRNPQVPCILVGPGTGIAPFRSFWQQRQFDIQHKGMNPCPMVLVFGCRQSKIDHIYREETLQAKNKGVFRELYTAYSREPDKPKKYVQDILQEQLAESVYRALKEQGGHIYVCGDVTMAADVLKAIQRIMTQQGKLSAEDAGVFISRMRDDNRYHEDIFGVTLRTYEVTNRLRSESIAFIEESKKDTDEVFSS

[4] = target: T3, Nitric oxide synthase 3 (Homo sapiens) (UniProt P29474); experiment: Inhibition of endothelial NOS (unknown origin) assessed as formation of methemoglobin from oxyhemoglobin at 1 mM using L-arginine as substrate in presence of oxyhemoglobin and NADPH by UV-vis spectrophotometry relative to control; procedure, shortened: as §1
T3 sequence (whole entry): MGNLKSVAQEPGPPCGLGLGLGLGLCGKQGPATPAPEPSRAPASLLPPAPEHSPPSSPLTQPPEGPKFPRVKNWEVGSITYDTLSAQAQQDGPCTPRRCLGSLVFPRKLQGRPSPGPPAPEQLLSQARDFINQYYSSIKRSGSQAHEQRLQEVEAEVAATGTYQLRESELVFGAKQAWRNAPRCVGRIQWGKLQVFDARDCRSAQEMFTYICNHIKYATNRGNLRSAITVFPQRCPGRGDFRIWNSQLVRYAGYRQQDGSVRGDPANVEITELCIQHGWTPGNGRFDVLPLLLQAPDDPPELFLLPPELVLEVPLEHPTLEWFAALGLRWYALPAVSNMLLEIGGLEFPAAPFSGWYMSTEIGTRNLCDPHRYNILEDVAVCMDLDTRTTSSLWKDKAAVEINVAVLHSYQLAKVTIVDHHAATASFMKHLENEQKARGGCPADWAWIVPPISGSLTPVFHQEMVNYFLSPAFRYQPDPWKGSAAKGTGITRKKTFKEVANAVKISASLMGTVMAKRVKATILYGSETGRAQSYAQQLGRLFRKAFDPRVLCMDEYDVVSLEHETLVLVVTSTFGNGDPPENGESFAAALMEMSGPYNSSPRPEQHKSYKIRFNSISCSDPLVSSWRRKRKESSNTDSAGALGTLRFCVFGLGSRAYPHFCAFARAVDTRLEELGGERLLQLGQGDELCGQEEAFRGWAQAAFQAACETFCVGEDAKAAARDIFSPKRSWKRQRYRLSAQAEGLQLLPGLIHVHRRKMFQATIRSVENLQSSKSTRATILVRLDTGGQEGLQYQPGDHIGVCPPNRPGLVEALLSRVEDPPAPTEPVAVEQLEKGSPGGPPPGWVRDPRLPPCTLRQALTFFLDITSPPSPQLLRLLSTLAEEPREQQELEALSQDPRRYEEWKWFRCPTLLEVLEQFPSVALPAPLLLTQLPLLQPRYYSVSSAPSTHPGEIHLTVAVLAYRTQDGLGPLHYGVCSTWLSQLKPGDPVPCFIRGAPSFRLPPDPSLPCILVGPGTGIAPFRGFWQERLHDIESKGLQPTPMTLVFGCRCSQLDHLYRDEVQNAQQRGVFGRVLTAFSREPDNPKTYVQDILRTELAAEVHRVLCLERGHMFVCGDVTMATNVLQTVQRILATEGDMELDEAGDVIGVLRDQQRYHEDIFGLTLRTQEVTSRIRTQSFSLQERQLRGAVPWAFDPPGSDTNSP

[5] = target: Nitric oxide synthase, inducible (Homo sapiens) (UniProt P35228); experiment: Inhibition of iNOS (unknown origin) assessed as formation of methemoglobin from oxyhemoglobin at 1 mM using L-arginine as substrate in presence of oxyhemoglobin and NADPH by UV-vis spectrophotometry relative to control; procedure, shortened: as §1
Nitric oxide synthase, inducible (Homo sapiens), sequence (P35228 whole entry): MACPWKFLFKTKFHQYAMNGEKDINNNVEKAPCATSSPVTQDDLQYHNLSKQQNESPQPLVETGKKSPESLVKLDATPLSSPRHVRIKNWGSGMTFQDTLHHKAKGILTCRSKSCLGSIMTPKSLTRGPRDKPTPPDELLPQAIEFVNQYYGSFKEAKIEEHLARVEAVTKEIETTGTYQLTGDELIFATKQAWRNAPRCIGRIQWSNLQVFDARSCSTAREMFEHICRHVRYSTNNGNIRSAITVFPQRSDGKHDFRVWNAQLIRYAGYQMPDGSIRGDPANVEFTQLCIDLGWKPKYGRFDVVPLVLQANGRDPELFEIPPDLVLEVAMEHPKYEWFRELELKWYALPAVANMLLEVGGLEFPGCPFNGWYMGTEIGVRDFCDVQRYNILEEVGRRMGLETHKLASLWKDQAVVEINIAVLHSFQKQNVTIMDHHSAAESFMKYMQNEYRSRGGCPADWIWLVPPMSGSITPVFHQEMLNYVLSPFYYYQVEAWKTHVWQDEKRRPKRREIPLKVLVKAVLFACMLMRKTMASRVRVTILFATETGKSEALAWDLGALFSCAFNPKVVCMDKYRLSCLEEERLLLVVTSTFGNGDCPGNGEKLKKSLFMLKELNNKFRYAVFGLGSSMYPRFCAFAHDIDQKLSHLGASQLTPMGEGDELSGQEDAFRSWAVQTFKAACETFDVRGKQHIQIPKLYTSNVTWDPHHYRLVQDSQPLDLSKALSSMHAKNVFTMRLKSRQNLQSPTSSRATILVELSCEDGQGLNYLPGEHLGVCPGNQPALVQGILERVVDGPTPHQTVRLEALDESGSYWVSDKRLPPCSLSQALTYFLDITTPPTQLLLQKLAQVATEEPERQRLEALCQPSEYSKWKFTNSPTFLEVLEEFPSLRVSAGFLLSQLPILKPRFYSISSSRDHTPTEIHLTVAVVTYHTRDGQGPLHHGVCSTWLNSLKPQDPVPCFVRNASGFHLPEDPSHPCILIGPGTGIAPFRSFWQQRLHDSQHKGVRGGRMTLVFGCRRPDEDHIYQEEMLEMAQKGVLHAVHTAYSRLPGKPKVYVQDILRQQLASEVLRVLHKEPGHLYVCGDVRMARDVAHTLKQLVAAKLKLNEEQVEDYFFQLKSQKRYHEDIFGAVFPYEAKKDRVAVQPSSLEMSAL

[6] = system: HEK-293T; experiment: Cytotoxicity against human HEK293T cells assessed as effect on cell number at 0.1 to 1000 uM incubated for overnight by DAPI staining based analysis
[7] = system: HEK-293T; experiment: Cytotoxicity against human HEK293T cells assessed as effect on cell viability by measuring ATP content at 0.1 to 1000 uM incubated for overnight by CellTiter-Glo luminescent analysis; format: cell-based
[8] = Prodrug conversion in porcine liver mitochondrial membrane vesicles assessed as N-(4-Aminobutyl)-N'-(2-methoxyethyl)guanidine formation at 3 mM and pH 6 preincubated for 3 mins followed by NADH addition measured after 20 mins under aerobic conditions by RP-HPLC analysis; format: ADME, cell membranes, Sus scrofa, Mitochondrial membrane vesicle; conditions: pig, pH 6, 20 min, 3000 µM
Procedure, shortened: (§2)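 Prodrug incubated with porcine liver subcellular fractions (homogenate, mitochondria, outer mitochondrial membrane vesicles). The formed guanidine was quantified by HPLC after precolumn o-phthalaldehyde derivatization. Data are means ± SD of biological triplicates.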

[9] = target: T4, Mitochondrial amidoxime reducing component 2 (Homo sapiens, UniProt Q969Z3); experiment: Substrate activity at human recombinant mARC2 expressed in Escherichia coli assessed as enzyme-mediated N-(4-Aminobutyl)-N'-(2-methoxyethyl)guanidine formation at 3 mM and pH 6 preincubated for 3 mins followed by NADH addition measured after 20 mins under aerobic conditions by RP-HPLC analysis; format: ADME; conditions: pH 6, 20 min, 3000 µM
T4 sequence (Q969Z3 whole entry): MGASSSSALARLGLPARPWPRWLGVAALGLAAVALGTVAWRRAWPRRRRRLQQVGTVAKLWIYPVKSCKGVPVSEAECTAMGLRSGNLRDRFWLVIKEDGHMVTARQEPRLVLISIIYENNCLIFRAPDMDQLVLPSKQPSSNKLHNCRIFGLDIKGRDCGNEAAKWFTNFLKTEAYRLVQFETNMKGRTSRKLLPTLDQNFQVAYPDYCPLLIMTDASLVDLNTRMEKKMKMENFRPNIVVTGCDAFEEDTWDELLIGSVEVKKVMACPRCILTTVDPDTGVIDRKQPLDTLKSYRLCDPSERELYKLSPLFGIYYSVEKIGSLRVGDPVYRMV
Procedure, shortened: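 Incubation used the reconstituted, heterologously expressed human mARC-2 N-reductive system. The guanidine product was measured by HPLC after precolumn derivatization with o-phthalaldehyde.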

[10] = Prodrug conversion in porcine liver homogenate assessed as formation of N-(4-Aminobutyl)-N'-(2-methoxyethyl)guanidine formation at 3 mM and pH 6 preincubated for 3 mins followed by NADH addition measured after 20 mins under aerobic conditions by RP-HPLC analysis; format: ADME, tissue-based, Sus scrofa; conditions: pig, tissue homogenate, pH 6, 20 min, 3000 µM; procedure, shortened: as §2
[11] = Chemical stability of compound at 250 uM in phosphate buffer at pH 2 to 9 and 37 degree C after 24 hrs by RP-HPLC analysis; format: physicochemical; conditions: pH 2, 24 h
[12] = Prodrug conversion in porcine liver mitochondria assessed as N-(4-Aminobutyl)-N'-(2-methoxyethyl)guanidine formation at 3 mM and pH 6 preincubated for 3 mins followed by NADH addition measured after 20 mins under aerobic conditions by RP-HPLC analysis; format: ADME, Sus scrofa; conditions: pig, pH 6, 20 min, 3000 µM; procedure, shortened: as §2
[13] = target: T1, N(G),N(G)-dimethylarginine dimethylaminohydrolase 1; experiment: Inhibition of 6xHis-tagged recombinant human DDAH1 expressed in Escherichia coli BL21 cells at 1 mM using NMMA as substrate measured after 30 mins by colder reagent based microplate reader assay

Compound | Ki [1] [µM] | inhibition [2] [%] | inhibition [3] [%] | inhibition [4] [%] | inhibition [5] [%] | other results
COCC(=N)NCCC[C@H](N)C(=O)O | 73 | 22 | 93 | 89 | 75 | –
COCCC(=N)NCCC[C@H](N)C(=O)O | 9 | 43 | 65 | 54 | 50 | –
COCC(=N)NCCCCN | 983 | 21 | 78 | 44 | 42 | –
COCCNC(=N)NCCC[C@H](N)C(=O)O | – | 29 | – | – | 0 | –
COCCC(=N)NCCCCN | 1450 | 22 | 19 | 28 | 16 | –
COCCNC(=N)NCCCCN | – | 11 | 0 | 13 | 0 | Activity [6]: Non-Toxic; Activity [7]: Non-Toxic
C=CCCNC(=N)NCCCCN | 59 | 0 | 5 | 35 | 23 | –
N=C(CCl)NCCC[C@H](N)C(=O)O | 1.3 | – | – | – | – | –
COCCNC(=N)NCCC[C@H](N)C(=O)NS(C)(=O)=O | 1 | – | – | – | – | –
COCCN/C(=N/O)NCCCCN | – | – | – | – | – | Drug metabolism [8]: Metabolite_Detected; Activity [9]: Active; Drug metabolism [10]: Metabolite_Detected; Stability [11]: Stable; Drug metabolism [12]: Metabolite_Detected; Activity [6]: Non-Toxic; Activity [7]: Non-Toxic
COCCNC(=N)NCCCCC(=O)O | 489 | 35 | 5 | 13 | 2 | –
COCCNC(=N)NCCC(C)C | 2760 | 20 | 0 | 19 | 4 | –
COCCCC(=N)NCCCCN | – | 14 | 7 | 36 | 15 | inhibition [13]: < 20%
C=CCC(=N)NCCC[C@H](N)C(=O)O | – | 76 | – | – | – | –
COCCCC(=N)NCC[C@H](N)C(=O)O | – | < 20 | < 20 | < 20 | < 20 | inhibition [13]: < 20%
C=CCC(=N)NCCCCN | 768 | 6 | 99 | 56 | 100 | –
CCCCCNC(=N)NCCOC | 2810 | 15 | 0 | 0 | 21 | –
COCCCC(=N)NCCC[C@H](N)C(=O)O | 156 | 20 | 35 | 29 | 26 | –
C=CCCNC(=N)NCCC[C@H](N)C(=O)O | – | 70 | – | – | – | –
